Calls of active or inactive are those of the source. The rule behind the calls is not given here.
Columns and labels:
[1] = target: T1, Topoisomerase I (Bos taurus) (UniProt Q2HPH0); assay: (§1) Inhibition of calf thymus topoisomerase 1 assessed as suppression of relaxation of supercoiled pBR322 DNA at 100 uM incubated for 0.5 hrs by bromophenol blue and xylene cyanol FF staining based electrophoresis method
T1 sequence (whole entry): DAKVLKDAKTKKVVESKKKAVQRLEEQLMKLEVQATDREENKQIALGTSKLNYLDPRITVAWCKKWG
Method in brief: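 Calf thymus Topo I with supercoiled pBR322 DNA and 100 μM compound, 37 °C for 0.5 h. Stopped with dye solution (bromophenol blue, xylene cyanol FF, glycerol). 1% agarose, 0.66 h in 1× TAE, then 5 μg mL-1 EB staining 0.5 h and UV imaging. Inhibition judged from supercoiled DNA remaining; camptothecin as control.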

[2] = target: T1, Topoisomerase I (Bos taurus); assay: Inhibition of calf thymus topoisomerase 1 assessed as increase in nicked DNA at 50 uM using supercoiled pBR322 DNA incubated for 0.5 hrs by ethidium bromide staining based DNA-cleavage assay
Method in brief: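 Reaction: 20 units Topo I, 0.5 μg supercoiled pBR322 DNA, 50 or 100 μM compound in 40 μL Topo I buffer, 37 °C for 0.5 h. Terminated with 1% SDS, proteinase K 0.8 mg mL-1 at 50 °C for 10 min. Electrophoresis 60 V, 25 °C, 0.5 h, EB soak 0.5 μg mL-1, second run 0.5 h. Read-out: nicked versus other band intensities, UV.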

[3] = target: T1, Topoisomerase I (Bos taurus); assay: Inhibition of calf thymus topoisomerase 1 assessed as increase in nicked DNA at 10 uM using supercoiled pBR322 DNA incubated for 0.5 hrs by ethidium bromide staining based DNA-cleavage assay
[4] = tested on: DNA topoisomerase I (Bos taurus); assay: Induction of DNA intercalation assessed as reduction in topoisomerase 1-mediated DNA relaxation at 100 uM using supercoiled pBR322 DNA incubated for 0.5 hrs in presence of calf thymus topoisomerase 1 by electrophoresis method
[5] = target: T1, Topoisomerase I (Bos taurus); assay: as §1, with “Potency index, ratio of enzyme inhibition of securinine to enzyme inhibition of test compound for inhibition” for “Inhibition”
[6] = target: T1, Topoisomerase I (Bos taurus); assay: Inhibition of calf thymus topoisomerase 1 assessed as reduction in topo1/DNA complex formation at 50 to 400 uM pre-incubated for 0.33 hrs before addition of supercoiled pBR322 DNA substrate by EMSA
Method in brief: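 BSA added to Topo I buffer, then four units calf thymus Topo I and compound (50, 100, 200 or 400 μM), standing 0.33 h. 0.1 μg pBR322 DNA added, 37 °C for 0.5 h. Electrophoresis at 1 V cm-1, 4 °C, 8 h on 1% gel containing EB; bands under UV.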

Row | Compound | inhibition [1] | inhibition [2] | inhibition [3] | Activity [4] | Ratio [5] | inhibition [6]
1 | CCCN(C(=O)c1ccccc1)[C@H]1CC2=CC(=O)O[C@@]23C[C@@H]1N1CCCC[C@@H]13 | Active | inactive | inactive | – | – | –
2 | CCCN(C(=O)c1ccc(C(=O)N(CCC)[C@H]2CC3=CC(=O)O[C@@]34C[C@@H]2N2CCCCC24)cc1)C1CC2=CC(=O)O[C@@]23C[C@@H]1N1CCCC[C@@H]13 (single isomer, unassigned) | Active | – | – | inactive | – | –
3 | CC[C@@]1(O)C(=O)OCc2c1cc1n(c2=O)Cc2cc3ccccc3nc2-1 | Active | Active | Active | – | – | –
4 | CCCN(C(=O)Cc1cccc(CC(=O)N(CCC)[C@H]2CC3=CC(=O)O[C@@]34C[C@@H]2N2CCCCC24)c1)C1CC2=CC(=O)O[C@@]23C[C@@H]1N1CCCCC13 (single isomer, unassigned) | Active | – | – | inactive | – | –
5 | CCCN(C(=O)CCCC(=O)N(CCC)[C@H]1CC2=CC(=O)O[C@@]23C[C@@H]1N1CCCC[C@@H]13)[C@@H]1CC2=CC(=O)O[C@@]23C[C@@H]1N1CCCC[C@@H]13 | Active | – | – | – | – | –
6 | CCCN(C(=O)[C@H]1CCC[C@@H](C(=O)N(CCC)[C@H]2CC3=CC(=O)O[C@@]34C[C@@H]2N2CCCC[C@@H]24)C1)[C@@H]1CC2=CC(=O)O[C@@]23C[C@@H]1N1CCCC[C@@H]13 | Active | inactive | inactive | – | – | –
7 | CCCN(C(=O)c1cccc(C(=O)N(CCC)[C@H]2CC3=CC(=O)O[C@@]34C[C@@H]2N2CCCCC24)c1)C1CC2=CC(=O)O[C@@]23C[C@@H]1N1CCCC[C@@H]13 (single isomer, unassigned) | Active | – | Active | inactive | 3 | Dose-dependent effect
8 | CCCN(C(=O)[C@H]1CCCC[C@H]1C(=O)N(CCC)[C@H]1CC2=CC(=O)O[C@@]23C[C@@H]1N1CCCC[C@@H]13)[C@@H]1CC2=CC(=O)O[C@@]23C[C@@H]1N1CCCC[C@@H]13 | Active | – | – | – | – | –
9 | CCCN(C(=O)CCCCC(=O)N(CCC)[C@H]1CC2=CC(=O)O[C@@]23C[C@@H]1N1CCCC[C@@H]13)[C@@H]1CC2=CC(=O)O[C@@]23C[C@@H]1N1CCCC[C@@H]13 | Active | inactive | inactive | – | – | –
10 | CCCN(C(=O)c1ccccc1C(=O)N(CCC)[C@H]1CC2=CC(=O)O[C@@]23C[C@@H]1N1CCCCC13)C1CC2=CC(=O)O[C@@]23C[C@@H]1N1CCCC[C@@H]13 (single isomer, unassigned) | Active | – | – | inactive | – | –
11 | O=C1C=C2C=C[C@@H]3C[C@@]2(O1)[C@H]1CCCCN31 | Active | – | – | – | – | –
12 | CCCN(C(=O)[C@H]1CC[C@H](C(=O)N(CCC)[C@H]2CC3=CC(=O)O[C@@]34C[C@@H]2N2CCCC[C@@H]24)CC1)[C@@H]1CC2=CC(=O)O[C@@]23C[C@@H]1N1CCCC[C@@H]13 | Active | – | – | – | – | –
13 | CCCN(C(=O)Cc1ccc(CC(=O)N(CCC)[C@H]2CC3=CC(=O)O[C@@]34C[C@@H]2N2CCCC[C@@H]24)cc1)[C@@H]1CC2=CC(=O)O[C@@]23C[C@@H]1N1CCCC[C@@H]13 | Active | – | – | inactive | – | –
14 | CCCN(C(=O)Cc1ccccc1CC(=O)N(CCC)[C@H]1CC2=CC(=O)O[C@@]23C[C@@H]1N1CCCC[C@@H]13)[C@@H]1CC2=CC(=O)O[C@@]23C[C@@H]1N1CCCC[C@@H]13 | Active | – | – | inactive | – | –

Source: ChEMBL document CHEMBL4138059, “Novel bivalent securinine mimetics as topoisomerase I inhibitors” (Medchemcomm, 2017)
